Screening data as filed in PubChem BioAssay.
TAAR1 antagonist – antagonists of human TAAR1; CHO RD-HGA16 TAAR1, Fluo-8 calcium fluorescence, antagonist; Q96RJ0; AID 624466; inhibition, % at 3 µM; 1.5% of 360,000 active;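 active = inhibition above a per-plate cutoff, the mean inhibition of test compounds on that plate plus 3 SD, cut at about 49% in these data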;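 note: 0% = DMSO plus EC80 beta-PEA response and 100% = DMSO alone without agonist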
Target sequence (Q96RJ0 whole entry, looked up): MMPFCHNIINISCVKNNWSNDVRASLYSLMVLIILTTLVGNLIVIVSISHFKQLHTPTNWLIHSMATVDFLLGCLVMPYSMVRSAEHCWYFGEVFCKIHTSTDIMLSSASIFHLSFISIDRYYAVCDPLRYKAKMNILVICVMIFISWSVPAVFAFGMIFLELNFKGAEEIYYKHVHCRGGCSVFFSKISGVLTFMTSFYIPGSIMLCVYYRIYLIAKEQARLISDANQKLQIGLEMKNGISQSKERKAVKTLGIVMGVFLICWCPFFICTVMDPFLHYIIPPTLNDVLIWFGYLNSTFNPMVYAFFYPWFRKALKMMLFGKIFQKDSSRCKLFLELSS
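Assay system: RD-HGA16 CHO cells with stable hTAAR1 and Gα16 / Reagent: EC80 β-phenethylamine stimulus / Doses: 3 µM, single point / Timing: dye loading 75 min at 37 °C, then 30 min room temperature / Measured by: Fluo-8 intracellular calcium dye fluorescence, real-time kinetic reads / Controls: vehicle wells and EC80 agonist wells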
Rce1 inh – inhibitors of yeast Ras-converting enzyme | yeast membranes, quenched prenylated peptide cleavage fluorescence | calls only | Q03530 | 0.27% of 290,000 active;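 active = fall in fluorescence gain of 50% or more versus controls, with final raw signal at or below 3038400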;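 note: plate controls were neutral control wells for no effect and wells lacking membranes for full effect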
Target sequence (Q03530 whole entry, looked up): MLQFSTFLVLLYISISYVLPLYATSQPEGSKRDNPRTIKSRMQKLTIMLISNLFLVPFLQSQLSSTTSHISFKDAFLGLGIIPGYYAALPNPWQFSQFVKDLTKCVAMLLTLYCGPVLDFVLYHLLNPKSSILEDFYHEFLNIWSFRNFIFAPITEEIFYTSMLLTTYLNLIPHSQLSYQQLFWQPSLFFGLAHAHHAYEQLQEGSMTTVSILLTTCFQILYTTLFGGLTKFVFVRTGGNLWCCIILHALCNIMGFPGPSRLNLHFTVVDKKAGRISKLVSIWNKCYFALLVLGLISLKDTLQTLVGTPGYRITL
TAAR1 agonist – agonists of human TAAR1. activation, % at 3 µM. CHO RD-HGA16 TAAR1, Fluo-8 calcium fluorescence; vehicle wells 0%, saturating PEA agonist 100%. AID 624467. Q96RJ0. 0.99% of 360,000 active;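 active = activation above the mean activation of all test compounds in the run plus 3 SD, cut at about 38% in these data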
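Test system: RD-HGA16 (CHO) cells co-expressing Gα16 and hTAAR1 | Doses: Single dose, 3 µM | Schedule: 17-24 h seeding, 75 min 37 °C dye, 30 min RT | Evaluation: % activation from peak over basal fluorescence ratio, DMSO-to-PEA scaled | Technique: Kinetic Fluo-8 calcium fluorescence | Benchmarks: Low control DMSO, high control PEA (EC100)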
Platelet DG rel – modulates dense granule release in human platelets; AID 1663; human platelet-rich plasma, SFLLRN dense granule ATP release, luminescence; inhibition, %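 (compounds screened at 7.5 µM in platelet-rich plasma)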; 0.22% of 300,000 active;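 active = mean replicate score, as percent of positive control, at or above 50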
VLA-4 inh – inhibition in a human VLA-4 binding assay; AID 2557; 0.2% of 330,000 active; inhibition, % (about 7 µM as worked out from the volumes in the protocol); P13612; VLA-4 expressing cells, ligand binding flow cytometry; in the data active = inhibition above about 50%
nonsel antag count – counter-screen for TAAR1 antagonists: nonselective antagonists; counterscreen cell line, calcium fluorescence, antagonist mode; shares compounds with TAAR1 antagonist; inhibition, % at 3 µM; 77% of 2,400 active; in the data active = inhibition above about 22%;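 note: CHO-Ga16 host cells stimulated with ATP at an EC80 level; 0% = agonist EC80 plus vehicle and 100% = vehicle without agonist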
TAAR1 ant conf – confirmation of human TAAR1 antagonists; shares compounds with TAAR1 antagonist; TAAR1-expressing cells, fluorescence antagonist read-out; inhibition, % at 3 µM; 40% of 2,400 active; AID 651785; in the data active = inhibition above about 49%;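 note: CHO-Ga16 host cells challenged with agonist PEA near its EC80; 0% = agonist at EC80 plus vehicle and 100% = vehicle with no agonist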
Ga16 nonsel ag – nonselective Ga16 agonist in TAAR1 antagonist counter-screen | Ga16-expressing cells, calcium fluorescence, agonist counterscreen | shares compounds with TAAR1 antagonist | activation, % at 3 µM | 18% of 2,400 active; in the data active = activation above about 12%;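 note: 0% = vehicle wells and 100% = saturating stimulus response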
TAAR1 ag counter – counter-screen for human TAAR1 antagonists: TAAR1 agonists | 2% of 2,400 active | activation, % at 3 µM | shares compounds with TAAR1 antagonist | hTAAR1 cell line, fluorescence activation, agonist mode; in the data active = activation above about 37%;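 note: CHO cells stably expressing TAAR1 with calcium dye readout; 0% = DMSO vehicle and 100% = full agonist response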
* hit, by the source's call. In the library only some 2.6% were active in any assay of this set; here they are far more common.

Results for O=[N+]([O-])c1ccccc1S(=O)(=O)N/C(=N/S(=O)(=O)c1ccccc1)c1ccccc1 ?
TAAR1 antagonist: -3; TAAR1 agonist: 3; VLA-4 inh: 0

What do the screens show for `Cc1cnc(CNC(=O)C2(C)CCCN2CC(C)C)cn1` (stereo not drawn)?
TAAR1 antagonist: 1; TAAR1 agonist: 0

Results for CCN(CC)c1ccc(CN(C(=O)c2cccs2)C2CCS(=O)(=O)C2)cc1 (stereo not drawn) ?
TAAR1 antagonist: -25; Rce1 inh: inactive; TAAR1 agonist: 10; Platelet DG rel: -16; VLA-4 inh: 10

How did Cc1ccc(CN2C(=O)C(=O)c3cc(C)ccc32)cc1 do in these assays?
TAAR1 antagonist: 33; TAAR1 agonist: 5; VLA-4 inh: -4

What do the screens show for `CC(=O)c1ccc(NC(=O)c2ccc(CSc3ccccc3)o2)cc1`?
TAAR1 antagonist: 95*; Rce1 inh: inactive; TAAR1 agonist: 4; Platelet DG rel: -1; VLA-4 inh: 0; nonsel antag count: 28*; TAAR1 ant conf: 80*; Ga16 nonsel ag: 5; TAAR1 ag counter: -2

How did COc1cc(C(=O)OCC(=O)N2CCN(S(=O)(=O)c3ccc(C)cc3C)CC2)c([N+](=O)[O-])cc1OC do in these assays?
TAAR1 antagonist: 31; TAAR1 agonist: 7

What do the screens show for `CCOC(=O)C1=C(COC(=O)/C=C/c2ccc(O)c(OC)c2)NC(=O)NC1C` (stereo not drawn)?
TAAR1 antagonist: 62*; TAAR1 agonist: 26; VLA-4 inh: -14; nonsel antag count: 28*; TAAR1 ant conf: 51*; Ga16 nonsel ag: 13*; TAAR1 ag counter: 20

Results for Cc1cc(C(=O)CN2C(=O)NC(C)(c3cc(F)ccc3F)C2=O)c(C)n1C1CC1 (stereo not drawn) ?
TAAR1 antagonist: 1; TAAR1 agonist: 21; VLA-4 inh: 3

What do the screens show for `CC(=O)c1cccc(NC(=O)COC(=O)[C@@H](NC(=O)OCc2ccccc2)C(C)C)c1`?
TAAR1 antagonist: 60*; Rce1 inh: inactive; TAAR1 agonist: 20; Platelet DG rel: inconclusive; VLA-4 inh: -7; nonsel antag count: 30*; TAAR1 ant conf: 50*; Ga16 nonsel ag: 10; TAAR1 ag counter: 14

How did Cc1cccc(NC(=S)NC(=O)CCc2ccccc2)c1 do in these assays?
TAAR1 antagonist: -4; Rce1 inh: inactive; TAAR1 agonist: 4; Platelet DG rel: 6; VLA-4 inh: 11

How did CCNC(=S)N1CCN(c2nc(-c3cccc(OC)c3)cs2)CC1 do in these assays?
TAAR1 antagonist: 48; Rce1 inh: inactive; TAAR1 agonist: 11; Platelet DG rel: -7; VLA-4 inh: 10

How did C#Cc1ccc([C@@H]2C=C(C(=O)O)O[C@H](OCC)[C@H]2CCCO)cc1 do in these assays?
TAAR1 antagonist: -7; Rce1 inh: inactive; TAAR1 agonist: 5; Platelet DG rel: -3

Results for O=C(Nc1ccc(-c2cn3ccsc3n2)cc1)C1COc2ccccc2O1 (stereo not drawn) ?
TAAR1 antagonist: 60*; Rce1 inh: inactive; TAAR1 agonist: 24; Platelet DG rel: -5; VLA-4 inh: 0; nonsel antag count: 38*; TAAR1 ant conf: 56*; Ga16 nonsel ag: 15*; TAAR1 ag counter: 11

How did O=C(Nc1nc2ccccc2n1CCN1CCOCC1)c1cn(-c2ccccc2)nc1-c1ccccc1 do in these assays?
TAAR1 antagonist: 54*; Rce1 inh: inactive; TAAR1 agonist: 32; Platelet DG rel: 16; VLA-4 inh: 9; nonsel antag count: 31*; TAAR1 ant conf: 50*; Ga16 nonsel ag: 16*; TAAR1 ag counter: 14

What do the screens show for `COC(=O)C1=C(C)N(Cc2ccc(C(F)(F)F)cc2)C(=NCc2ccccc2)NC1c1cccc(Cl)c1` (stereo not drawn)?
TAAR1 antagonist: 60*; TAAR1 agonist: 27; nonsel antag count: 39*; TAAR1 ant conf: 37; Ga16 nonsel ag: 13*; TAAR1 ag counter: 35

Results for CSc1cccc(NC(=O)N2CCc3ccc(NC(=O)c4ccccn4)cc3C2)c1 ?
TAAR1 antagonist: 62*; Rce1 inh: inactive; TAAR1 agonist: 5; Platelet DG rel: 11; VLA-4 inh: -5; nonsel antag count: 40*; TAAR1 ant conf: 45; Ga16 nonsel ag: 9; TAAR1 ag counter: 5

What do the screens show for `CC(C)C[C@H]1CN(CCCC[C@H]2CNC(=O)C(=O)N2CC2CCCCC2)C(=O)C(=O)N1CCc1ccccc1`?
TAAR1 antagonist: -23; TAAR1 agonist: 1

What do the screens show for `CC(C)C[C@H](NC(=O)c1nc[nH]c1C(=O)NC(c1ccccc1)c1ccccc1)C(=O)OC(C)(C)C`?
TAAR1 antagonist: 56*; Rce1 inh: inactive; TAAR1 agonist: 8; Platelet DG rel: -1; nonsel antag count: 19; TAAR1 ant conf: 31; Ga16 nonsel ag: 0; TAAR1 ag counter: 2

What do the screens show for `CC(C)CN1CCC(=O)N(CCO)CC1`?
TAAR1 antagonist: -1; Rce1 inh: inactive; TAAR1 agonist: 5; Platelet DG rel: -3; VLA-4 inh: -8

Results for COc1ccc(-c2c(C(=O)c3ccc(Br)cc3)[nH]c(N)c2C(=O)c2ccccc2)cc1OC ?
TAAR1 antagonist: 60*; TAAR1 agonist: 16; nonsel antag count: 9; TAAR1 ant conf: 34; Ga16 nonsel ag: 9; TAAR1 ag counter: 26

What do the screens show for `Cc1c(Cl)cccc1NC(=O)Nc1ccccc1C(N)=O`?
TAAR1 antagonist: 0; Rce1 inh: inactive; TAAR1 agonist: 3; Platelet DG rel: -9; VLA-4 inh: -5

What do the screens show for `Cc1cccc(Cn2nc(C(C)(C)C)cc2C(=O)Nc2ccc(F)cc2)c1`?
TAAR1 antagonist: 70*; Rce1 inh: inactive; TAAR1 agonist: 5; Platelet DG rel: 10; VLA-4 inh: -5; nonsel antag count: 31*; TAAR1 ant conf: 48; Ga16 nonsel ag: 3; TAAR1 ag counter: 6
